Reference: ChEMBL document CHEMBL3875168, “Synthesis and apoptosis inducing studies of triazole linked 3-benzylidene isatin derivatives” (Eur J Med Chem, 2016)
The source made the active and inactive calls. No cut-off for these calls is given here.

How the values were obtained:
[1] = Cytotoxicity against human A549 cells assessed as cell growth inhibition after 48 hrs by MTT assay; format: functional, cell-based; conditions: A549, 48 h
Outline: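 Cell lines (NCCS) grown in DMEM or RPMI with 10% FBS and antibiotic-antimycotic at 37 °C, 5% CO2, 90% humidity. Cells seeded at 3-5×10^3 per well, treated 48 h with serial dilutions in medium beside vehicle control. Medium replaced with MTT (0.5 mg/mL) for 4 h, absorbance read at 570 nm. IC50 taken from concentration-response curves; sunitinib served as reference.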

DU-145 [2] = experiment: Induction of morphological changes in human DU145 cells assessed as cell shrinkage at 1.25 to 5 uM after 48 hrs by acridine orange/ethidium bromide-dual staining based fluorescence microscopic method; format: functional
Outline: (§1)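 DU145 plated at 1×10^6 cells/mL, treated at several concentrations and kept 48 h at 37 °C in 5% CO2. Equal volumes of acridine orange and ethidium bromide (10 μg/mL) added, and cells imaged within 10 min by fluorescence microscopy (excitation 488 nm, emission 550 nm) at 200x.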

DU-145 [3] = experiment: Induction of morphological changes in human DU145 cells assessed as membrane blebbing at 1.25 to 5 uM after 48 hrs by acridine orange/ethidium bromide-dual staining based fluorescence microscopic method; format: functional, cell-based; outline: as §1
DU-145 [4] = experiment: Induction of apoptosis in human DU145 cells assessed as formation of fragmented nuclei at 2.5 to 5 uM after 48 hrs by DAPI staining based fluorescence microscopic method; format: functional, cell-based
Outline: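 DU145 treated for 48 h, PBS-washed, permeabilized with 0.1% Tween 20 for 10 min and stained with 1 μM DAPI. Nuclear morphology of control and treated cells viewed by fluorescence microscopy (excitation 359 nm, emission 461 nm) at 200x.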

DU-145 [5] = experiment: Induction of apoptosis in human DU145 cells assessed as early apoptotic cells at 2.5 uM after 24 hrs by Annexin V-FITC/propidium iodide staining based flow cytometry (reference value: 2.14%); format: functional
[6] = Cell cycle arrest in human DU145 cells assessed as accumulation at S phase at 5 uM after 24 hrs by propidium iodide staining-based flow cytometry (reference value: 10.3%); format: functional; conditions: DU-145
Outline: (§2)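 Compound given to DU145 at 2.5 and 5.0 μM for 24 h alongside untreated cells. Cells harvested, PBS-washed, fixed in ice-cold 70% ethanol, then stained 30 min at 37 °C in the dark with propidium iodide (50 μg/mL) plus RNase A (20 μg/mL) in 0.1% Triton X-100. About 10000 events per sample read by flow cytometry; a representative of three independent experiments is shown.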

[7] = Cell cycle arrest in human DU145 cells assessed as accumulation at G2/M phase at 5 uM after 24 hrs by propidium iodide staining-based flow cytometry (reference value: 29.66%); format: functional; conditions: DU-145; outline: as §2
DU-145 [8] = experiment: Induction of apoptosis in human DU145 cells assessed as early apoptotic cells at 5 uM after 24 hrs by Annexin V-FITC/propidium iodide staining based flow cytometry (reference value: 2.14%; format: functional
DU-145 [9] = experiment: Induction of mitochondrial membrane potential loss in human DU145 cells at 5 uM after 24 hrs by flow cytometry (reference value: 5.39%); format: functional
DU-145 [10] = experiment: Induction of apoptosis in human DU145 cells assessed as decrease in Bcl2 level after 48 hrs by Western blot analysis; format: functional, cell-based
DU-145 [11] = experiment: Induction of apoptosis in human DU145 cells assessed as viable cells at 5 uM after 24 hrs by Annexin V-FITC/propidium iodide staining based flow cytometry (reference value: 90.32%); format: functional; conditions: DU-145, 24 h, read-out: Activity
DU-145 [12] = experiment: Induction of apoptosis in human DU145 cells assessed as viable cells at 1.25 uM after 24 hrs by Annexin V-FITC/propidium iodide staining based flow cytometry (reference value: 90.32%); format: functional; conditions: DU-145, 24 h, read-out: Activity
DU-145 [13] = experiment: Induction of apoptosis in human DU145 cells assessed as increase in necrotic cells after 24 hrs by Annexin V-FITC/propidium iodide staining based flow cytometry; format: functional, cell-based

Q: For `O=C1Nc2ccc(C(c3ccccc3)c3ccccc3)cc2/C1=C/c1cccc(OCc2cn(Cc3ccccc3)nn2)c1`, which IC50 [1] is on record?
A: The IC50 was 14.7 µM.

Q: What about the Activity (DU-145 [2]) of the same molecule?
A: The Activity was “Active”.

Q: What about the Activity (DU-145 [3]) of the same molecule?
A: The Activity was “Active”.

Q: What about the Activity (DU-145 [4]) of the same molecule?
A: Its Activity is “Active”.

Q: What about the Activity (DU-145 [5]) of the same molecule?
A: The Activity was 18.05%.

Q: What about the Activity [6] of the same molecule?
A: The Activity was 22.5%.

Q: What about the Activity [7] of the same molecule?
A: Its Activity is 48%.

Q: And the Activity (DU-145 [8])?
A: Its Activity is 13.64%.

Q: What about the Activity (DU-145 [9]) of the same molecule?
A: Its Activity is 99.7%.

Q: What about the Activity (DU-145 [10]) of the same molecule?
A: Its Activity is “Active”.

Q: What about the viability at 5 µM (DU-145 [11]) of the same molecule?
A: The viability at 5 µM was 45.9%.

Q: And the viability at 1.25 µM (DU-145 [12])?
A: The viability at 1.25 µM was 76.5%.

Q: And the Activity (DU-145 [13])?
A: The Activity was “Dose-dependent effect”.
